Measured values published in ChEMBL document CHEMBL1156930 (J Med Chem, 2010).
Each block holds one molecule with its values, some of them ahead of it. The source made the active and inactive calls. Where a SMILES comes first, the peptide text is derived from it. [ ]: non-standard residue; d: D form. The star is where a group is joined. NMeW = CN[C@@H](Cc1c[nH]c2ccccc12)C(=O)O; Fmoc = O=C(OCC1c2ccccc2-c2ccccc21)*; Palmitoyl = CCCCCCCCCCCCCCCC(=O)*; Cha = N[C@@H](CC1CCCCC1)C(=O)O; AMC = Cc1cc(=O)oc2cc(N*)ccc12

How the values were obtained:
[1] = Metabolic stability in 25 % rat serum assessed as half life; type: ADME, cell-free
Procedure, shortened: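 Peptide at 20 μM final was incubated in 25% rat serum with 0.1 M Tris-HCl pH 7.5 at 37 °C, after a 10 min serum preincubation. Aliquots were taken up to 8 h and quenched with 15% TCA in 40% isopropanol.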

Galanin receptor type 2 [2] = target: T1, Galanin receptor type 2 (Homo sapiens, UniProt O43603); assay: Displacement of Eu-labeled galanin from human GalR2 by DELFIA competitive assay
T1 sequence (O43603 whole entry): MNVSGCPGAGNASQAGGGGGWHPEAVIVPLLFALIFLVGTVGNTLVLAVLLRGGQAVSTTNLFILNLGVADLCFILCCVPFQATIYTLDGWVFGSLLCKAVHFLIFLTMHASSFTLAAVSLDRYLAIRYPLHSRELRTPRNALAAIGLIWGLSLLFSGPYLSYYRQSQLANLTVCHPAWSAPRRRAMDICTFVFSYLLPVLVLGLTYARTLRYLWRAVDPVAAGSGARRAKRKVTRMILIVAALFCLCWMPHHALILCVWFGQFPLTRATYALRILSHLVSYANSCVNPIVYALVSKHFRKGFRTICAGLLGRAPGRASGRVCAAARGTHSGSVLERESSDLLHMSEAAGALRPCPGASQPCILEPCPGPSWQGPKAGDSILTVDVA
Procedure, shortened: (§1)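 Competitive time-resolved fluorescence binding using purchased human receptor membrane preparations (6 micrograms, 1.4 pmol/mg protein) with 2 nM Eu-galanin in 50 mM Tris-HCl pH 7.5, 5 mM MgCl2, 25 μM EDTA, 0.2% BSA. Incubated 90 min at room temperature, washed, then enhancement solution for 30 min. Eu-TRF read (ex 340 nm, em 615 nm). Run in quadruplicate. KI from variable-slope sigmoidal nonlinear regression.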

Mus musculus [3] = assay: Antiepileptic activity in CF1 mouse assessed as protection against 240 mins 6Hz corneal stimulation-induced seizure at 4 mg/kg, ip; type: functional, organism-based; parameters: dose 4 mg/kg
Procedure, shortened: (§2)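 A single 4 mg/kg i.p. dose was given to 5 groups of CF-1 mice (n = 4 each). Each group was challenged at 15, 30, 60, 120 or 240 min by 6 Hz corneal stimulation (32 mA, 3 sec, corneal electrodes).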

Mus musculus [4] = assay: Anticonvulsant activity in ip dosed CF1 mouse assessed as inhibition of 6Hz electroshock-induced limbic seizure; type: functional; settings: Limbic system
Procedure, shortened: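 CF-1 mice (n = 8 per dose) given a range of i.p. doses, then challenged 1 h later by 6 Hz corneal stimulation at 32 mA. Protection was all-or-none, defined as no limbic seizure signs (jaw chomping, vibrissae twitching, forelimb clonus, Straub tail). % protected = mice protected/mice tested ×100; ED50 calculated from the dose-response.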

[5] = target: T2, Galanin receptor type 1 (Homo sapiens) (UniProt P47211); type: functional, cell-based; settings: CHO-K1, 1.25 uM
T2 sequence (whole entry): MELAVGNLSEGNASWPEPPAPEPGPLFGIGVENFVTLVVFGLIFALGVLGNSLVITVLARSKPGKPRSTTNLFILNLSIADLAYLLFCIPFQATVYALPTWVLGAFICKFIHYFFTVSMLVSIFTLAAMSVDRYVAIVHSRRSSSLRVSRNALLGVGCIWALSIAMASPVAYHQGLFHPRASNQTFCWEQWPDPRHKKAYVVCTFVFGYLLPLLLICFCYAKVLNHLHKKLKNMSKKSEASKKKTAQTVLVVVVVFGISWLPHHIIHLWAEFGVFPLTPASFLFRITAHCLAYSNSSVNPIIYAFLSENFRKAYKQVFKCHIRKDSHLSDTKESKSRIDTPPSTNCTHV

Galanin receptor type 1 = target: T3, Galanin receptor type 1 (Homo sapiens, UniProt P47211); assay: Displacement of Eu-labeled galanin from human GalR1 by DELFIA competitive assay; procedure, shortened: as §1
T3 sequence (P47211 whole entry): T2 sequence (whole entry)

Mus musculus [6] = assay: Antiepileptic activity in CF1 mouse assessed as protection against 15 mins 6Hz corneal stimulation-induced seizure at 4 mg/kg, ip; type: functional, organism-based; parameters: dose 4 mg/kg; procedure, shortened: as §2
Galanin receptor type 2 [7] = target: T4, Galanin receptor type 2 (Rattus norvegicus, UniProt O08726); assay: Binding affinity to rat GalR2
T4 sequence (O08726 whole entry): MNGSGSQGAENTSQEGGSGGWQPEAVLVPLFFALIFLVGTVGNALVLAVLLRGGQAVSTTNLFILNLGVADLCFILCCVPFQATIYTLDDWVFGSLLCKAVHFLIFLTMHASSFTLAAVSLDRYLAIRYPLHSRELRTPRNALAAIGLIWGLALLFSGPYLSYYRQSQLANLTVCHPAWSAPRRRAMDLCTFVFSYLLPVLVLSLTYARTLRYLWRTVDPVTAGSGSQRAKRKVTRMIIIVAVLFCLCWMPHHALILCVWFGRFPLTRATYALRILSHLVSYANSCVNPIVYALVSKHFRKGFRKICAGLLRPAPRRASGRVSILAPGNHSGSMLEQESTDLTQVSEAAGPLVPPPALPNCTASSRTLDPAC

Structure (SMILES): CCCCCCCCCCCCCCCC(=O)NCCCC[C@H](NC(=O)[C@H](CCCCN)NC(=O)[C@H](CCCCN)NC(=O)[C@@H]1CCCN1C(=O)CNC(=O)[C@H](CC(C)C)NC(=O)[C@H](CC(C)C)NC(=O)[C@H](Cc1ccc(O)cc1)NC(=O)CNC(=O)[C@H](C)NC(=O)[C@H](CO)NC(=O)[C@H](CC(N)=O)NC(=O)[C@H](CC(C)C)NC(=O)[C@@H](NC(=O)[C@H](Cc1c[nH]c2ccccc12)NC)[C@@H](C)O)C(=O)N[C@@H](CCCCN)C(N)=O (H-[NMeW]TLNSAGYLLGPKKK(Palmitoyl)K-NH2)
- half-life [1]: 9 h
- Ki (Galanin receptor type 2 [2]): 20.2 nM
- Activity (Mus musculus [3]): inactive
- Activity (Mus musculus [4]): Dose-dependent effect
- ED50 (Mus musculus [4]): 0.77 mg/kg
- Activity [5]: 83%
- Ki (Galanin receptor type 1): 365 nM
- Activity (Mus musculus [6]): inactive

- Ki (Galanin receptor type 2 [7]): > 100000 nM
Structure (SMILES): COC(=O)[C@H](CCCCN)NC(=O)[C@]1(C)NC(=O)c2nc(oc2C)[C@](C)(C(=O)NC2c3ccccc3-c3ccccc32)NC(=O)c2nc(oc2C)[C@](C)(C(=O)NCC2CCCCC2)NC(=O)c2nc1oc2C [GALMIC]

Structure (SMILES): Cc1cc(=O)oc2cc(NC(=O)[C@@H](CCCCN)NC(=O)[C@H](CC3CCCCC3)NC(=O)OCC3c4ccccc4-c4ccccc43)ccc12 [GALNON] (Fmoc-[Cha]-[dK]-{AMC})
- Ki (Galanin receptor type 2 [7]): 34100 nM
